This passage reports Activity and Kd results from ChEMBL document CHEMBL1136963, “Sesterterpenes as tubulin tyrosine ligase inhibitors. First insight of structure-activity relationships and discovery of new lead” (J Med Chem, 2009).

For one data set, the system named is J774.A1. Kind of data set: Cytotoxicity against mouse J774A1 cells up to >100 uM after 24 to 48 hrs by MTT assay. It is filed as functional, cell-based.
For a further data set, the system named is MCF7. Description: Cytotoxicity against human MCF7 cells up to >100 uM after 24 to 48 hrs by MTT assay. It is filed as functional, cell-based.
Another data set concerns HEK293. Description: Cytotoxicity against HEK293 cells up to >100 uM after 24 to 48 hrs by MTT assay. The note with it: Homo sapiens. Format: functional, cell-based.
The target of another data set is T1, Tubulin--tyrosine ligase (Homo sapiens, UniProt Q8NG68).
T1 sequence (Q8NG68 whole entry): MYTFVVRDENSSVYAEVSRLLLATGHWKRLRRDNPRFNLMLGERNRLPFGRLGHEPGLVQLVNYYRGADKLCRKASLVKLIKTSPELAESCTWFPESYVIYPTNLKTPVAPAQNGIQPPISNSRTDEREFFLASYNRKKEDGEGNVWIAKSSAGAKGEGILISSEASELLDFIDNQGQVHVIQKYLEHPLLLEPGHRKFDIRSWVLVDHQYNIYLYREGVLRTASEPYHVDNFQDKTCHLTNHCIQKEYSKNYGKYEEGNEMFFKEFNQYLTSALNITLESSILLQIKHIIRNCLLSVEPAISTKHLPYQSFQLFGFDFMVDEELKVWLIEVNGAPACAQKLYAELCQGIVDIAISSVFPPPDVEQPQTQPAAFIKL
Description: Binding affinity to TTL by surface plasmon resonance. The essentials:
(§1)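 Biacore SPR. TTL and BSA each amine-coupled (100 µg/mL in 10 mM sodium acetate, pH 5.0) to 8-12 kRU, with an unmodified reference surface. Running buffer 10 mM NaH2PO4, 150 mM NaCl, 0.5% DMSO, pH 7.4. Five-point 2-fold series, typically 0.05-10 µM, in triplicate. 25 °C, 50 µL/min, 60 s association, 200 s dissociation. Double-referenced. KD fitted from at least 10 curves.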

The target in another data set is Albumin (Bos taurus, UniProt P02769). Description: Binding affinity to bovine serum albumin by surface plasmon resonance. It is filed as ADME. The note with it: cattle, isolated protein. The gist of the method:
as §1

The target in data set [1] is T2, Tubulin--tyrosine ligase (Homo sapiens) (UniProt Q8NG68).
T2 sequence (whole entry): T1 sequence (Q8NG68 whole entry)
Kind of data set: Inhibition of TTL in human MCF7 cells assessed as increase in delta2-tubulin level at 100 uM after 24 to 48 hrs by Western blot. It is filed as cell-based. The essentials:
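MCF-7 cells were grown in DMEM with 10% FBS at 37 °C, 5% CO2, seeded at 4 × 10^5 per well, and treated 24 h later with or without 100 µM compound for 24 and 48 h. NP-40 lysates (20 µg protein, Bradford) were run on 10% SDS-PAGE and blotted. Membranes were probed overnight at 4 °C with rabbit polyclonal anti-Δ2-α-tubulin.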

Active and inactive are the calls of the source. No cut-off for these calls is given here.

Sequence of Albumin (P02769 whole entry): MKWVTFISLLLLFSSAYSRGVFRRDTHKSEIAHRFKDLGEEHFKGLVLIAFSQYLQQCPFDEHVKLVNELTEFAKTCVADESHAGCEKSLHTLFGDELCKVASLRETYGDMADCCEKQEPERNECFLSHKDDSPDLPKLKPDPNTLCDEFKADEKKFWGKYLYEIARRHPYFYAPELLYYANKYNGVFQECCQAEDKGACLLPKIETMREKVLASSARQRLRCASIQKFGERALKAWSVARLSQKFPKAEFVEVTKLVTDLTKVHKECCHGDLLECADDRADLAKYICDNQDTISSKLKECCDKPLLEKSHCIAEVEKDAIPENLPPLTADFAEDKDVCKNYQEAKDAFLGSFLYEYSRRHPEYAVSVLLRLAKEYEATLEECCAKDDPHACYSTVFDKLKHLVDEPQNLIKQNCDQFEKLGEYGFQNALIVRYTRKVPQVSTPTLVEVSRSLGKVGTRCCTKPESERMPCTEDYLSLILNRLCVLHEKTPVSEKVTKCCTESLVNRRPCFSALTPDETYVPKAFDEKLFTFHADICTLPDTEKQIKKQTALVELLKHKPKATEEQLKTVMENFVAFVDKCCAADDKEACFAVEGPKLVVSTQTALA

With `C=C1C[C@H](O)[C@H]2[C@](C)(CO)CCC[C@]2(C)[C@H]1CC/C(C)=C/[C@H](O)[C@H]1OC(=O)C=C1C`, the outcome in the data set on J774.A1, with MCF7 and with HEK293 was inactive. Moreover, the Kd at Tubulin--tyrosine ligase was 2000 nM. For the same molecule, on Albumin, the Activity entry is recorded as “Not Active”.
Consider `CC1=CC(=O)O/C1=C\C=C(/C)CC[C@@H]1[C@@]2(C)CCC[C@@](C)(CO)[C@@H]2[C@@H](O)C[C@@]1(C)O`, for which the result with J774.A1, in the data set with MCF7 and in the data set on HEK293 was inactive. The same molecule registered a Kd on Tubulin--tyrosine ligase of 110 nM. For the same molecule, the Activity entry at Albumin is listed as “Not Active”.
Turning to `C=C(CC[C@@H]1[C@@]2(C)CCC[C@@](C)(CO)[C@@H]2[C@@H](O)C[C@@]1(C)O)[C@@H](O)[C@@H](O)C1OC(=O)C=C1C` (stereo in doubt; 23) [listing 1 of 2 here], the outcome with J774.A1, with MCF7 and in the data set with HEK293 was inactive.
In the case of `CC1=CC(=O)O[C@@H]1[C@@H](O)/C=C(\C)CC[C@@H]1[C@@]2(C)CCCC(C)(C)[C@@H]2[C@@H](O)C[C@@]1(C)O`, the outcome in the data set on J774.A1, in the data set on MCF7 and with HEK293 was inactive. On Albumin, the Activity result was “Not Active”.
For `CCO[C@H]1O[C@H]2C[C@@](C)(O)[C@H](CC/C(C)=C/[C@H](O)[C@H]3OC(=O)C=C3C)[C@@]3(C)CCC[C@]1(C)[C@H]23`, the result with J774.A1, in the data set on MCF7 and in the data set with HEK293 was inactive. In addition, at Tubulin--tyrosine ligase, the Kd was 960 nM. On Albumin, the Activity entry is on record as “Not Active”.
For the molecule `CC1=CC(=O)O[C@@H]1[C@@H](O)/C=C(\C)CC[C@@H]1[C@@]2(C)CCC[C@@](C)(C(=O)O)[C@@H]2[C@@H](O)C[C@@]1(C)O`, the result with J774.A1, in the data set with MCF7 and in the data set with HEK293 was inactive. For the same molecule, the dissociation constant Kd on Tubulin--tyrosine ligase came to 3000 nM. The Activity result at Albumin is reported as “Not Active”.
As to `CC1=CC(=O)O[C@@H]1[C@@H](O)/C=C(\C)CC[C@@H]1[C@@]2(C)CCC[C@@](C)(CO)[C@@H]2[C@@H](O)C[C@@]1(C)O`, the result in the data set on J774.A1, with MCF7 and in the data set on HEK293 was inactive. On Tubulin--tyrosine ligase, the dissociation constant Kd came to 4700 nM. For the same molecule, the Activity entry on Albumin is recorded as “Not Active”.
As to `C=C1C[C@H](O)[C@@H]2[C@](C)(CCC[C@@]2(C)C=O)[C@H]1CC/C(C)=C/[C@H](O)[C@H]1OC(=O)C=C1C`, the result in the data set with J774.A1, in the data set with MCF7 and with HEK293 was inactive. In addition, binding on Tubulin--tyrosine ligase was characterised by a dissociation constant (Kd) of 3300 nM. Moreover, on Albumin, the Activity entry is reported as “Not Active”.
With `CC1=CC(=O)O[C@@H]1[C@@H](O)/C=C(\C)CC[C@@H]1[C@@]2(C)CCC[C@@]3(C)C(=O)O[C@@H](C[C@@]1(C)O)[C@H]23`, the result with J774.A1, in the data set on MCF7 and with HEK293 was inactive. The Activity result on Albumin was “Not Active”. The outcome in data set [1] was Active.
Take `CC1=CC(=O)O/C1=C\C=C(/C)CC[C@@H]1[C@@]2(C)CCC[C@@]3(C)C(=O)O[C@@H](C[C@@]1(C)O)[C@H]23`: the result with J774.A1, with MCF7 and with HEK293 was inactive. At Tubulin--tyrosine ligase, this molecule displayed a Kd of 150 nM. Besides, the Activity entry on Albumin is recorded as “Not Active”.
Turning to `CC1=CC(=O)O[C@@H]1C/C=C(\C)CC[C@@H]1[C@@]2(C)CCC[C@@](C)(C=O)[C@@H]2[C@@H](O)C[C@@]1(C)O`, the result in the data set on J774.A1, in the data set on MCF7 and in the data set on HEK293 was inactive. Binding at Tubulin--tyrosine ligase was put at a Kd of 810 nM. Moreover, the Activity entry on Albumin is “Not Active”.
As to `CC1=CC(=O)O/C1=C\C=C(/C)CC[C@@H]1[C@@]2(C)CCC[C@@]3(C)C(O)O[C@@H](C[C@@]1(C)O)[C@H]23` (some centres undefined), the outcome with J774.A1, in the data set with MCF7 and with HEK293 was inactive. The Kd at Tubulin--tyrosine ligase is 480 nM. At Albumin, the Activity result was “Not Active”.
For `C=C(CC[C@@H]1[C@@]2(C)CCC[C@@](C)(CO)[C@@H]2[C@@H](O)C[C@@]1(C)O)[C@@H](O)[C@@H](O)C1OC(=O)C=C1C` (stereo in doubt; 22), the outcome in the data set on J774.A1, with MCF7 and in the data set with HEK293 was inactive.
With `CC1=CC(=O)O[C@@H]1C/C=C(\C)CC[C@@H]1[C@@]2(C)CCC[C@@](C)(CO)[C@@H]2[C@@H](O)C[C@@]1(C)O`, the result in the data set with J774.A1, with MCF7 and in the data set with HEK293 was inactive. For the same molecule, the Kd on Tubulin--tyrosine ligase stood at 72 nM. In addition, the Activity entry on Albumin is recorded as “Not Active”.
In the case of `C=C1C[C@@H]2OC[C@]3(C)CCC[C@](C)([C@H]1CC/C(C)=C/C[C@H]1OC(=O)C=C1C)[C@@H]23`, the outcome in the data set on J774.A1, in the data set with MCF7 and in the data set with HEK293 was inactive. The Kd at Tubulin--tyrosine ligase was determined as 8700 nM. In addition, on Albumin, the Activity result is reported as “Not Active”.
Consider `C=C(CC[C@@H]1[C@@]2(C)CCC[C@@](C)(CO)[C@@H]2[C@@H](O)C[C@@]1(C)O)[C@@H](O)[C@@H](O)C1OC(=O)C=C1C` (stereo in doubt; 23) [listing 2 of 2 here], for which, on Albumin, the Activity entry is “Not Active”.
As for `CC1=CC(=O)O[C@@H]1[C@@H](O)/C=C(\C)CC[C@@H]1[C@@]2(C)CCC[C@@](C)(C=O)[C@@H]2[C@@H](O)C[C@@]1(C)O`, the result with J774.A1, in the data set on MCF7 and in the data set with HEK293 was inactive. Besides, binding at Tubulin--tyrosine ligase was characterised by a dissociation constant (Kd) of 3000 nM. Further, the Activity result at Albumin was “Not Active”.
For `CC1=CC(=O)O[C@@H]1[C@@H](O)/C=C(\C)CC[C@@H]1[C@@]2(C)CCC[C@@]3(C)CO[C@@H](C[C@@]1(C)O)[C@@H]32`, the outcome with J774.A1, in the data set on MCF7 and with HEK293 was inactive. Further, the Activity entry on Albumin is listed as “Not Active”.
For `CCO[C@H]1O[C@H]2C[C@@](C)(O)[C@H](CC/C(C)=C/C[C@H]3OC(=O)C=C3C)[C@@]3(C)CCC[C@]1(C)[C@H]23`, the outcome in the data set on J774.A1, with MCF7 and in the data set with HEK293 was inactive. At Tubulin--tyrosine ligase, this molecule came in with a Kd of 73 nM. In addition, the Activity result at Albumin is “Not Active”.
As to `COC(=O)[C@]1(C)CCC[C@@]2(C)[C@H]1[C@@H](O)C[C@@](C)(O)[C@@H]2CC/C(C)=C/[C@H](O)[C@H]1OC(=O)C=C1C`, the outcome with J774.A1, with MCF7 and with HEK293 was inactive. In addition, the dissociation constant Kd on Tubulin--tyrosine ligase amounted to 6200 nM. The Activity result at Albumin is listed as “Not Active”.
For `CC1=CC(=O)O/C1=C\C=C(/C)CC[C@@H]1[C@@]2(C)CCC[C@@](C)(C(=O)O)[C@@H]2[C@@H](O)C[C@@]1(C)O`, the outcome in the data set on J774.A1, in the data set with MCF7 and with HEK293 was inactive. Also, on Tubulin--tyrosine ligase, binding was characterised by a dissociation constant (Kd) of 93 nM. The Activity entry on Albumin is on record as “Not Active”.
In the case of `CC1=CC(=O)OC1C/C=C(\C)CC[C@@H]1[C@@]2(C)CCC[C@@](C)(C(=O)O)[C@@H]2[C@@H](O)C[C@@]1(C)O` (some centres undefined), the outcome with J774.A1, in the data set with MCF7 and in the data set with HEK293 was inactive. On Tubulin--tyrosine ligase, the dissociation constant (Kd) came to 7 nM. Besides, at Albumin, the Activity entry was “Not Active”.
For `CC1=CC(=O)O/C1=C\C=C(/C)CC[C@@H]1[C@@]2(C)CCC[C@@](C)(C=O)[C@@H]2[C@@H](O)C[C@@]1(C)O`, the result in the data set on J774.A1, in the data set on MCF7 and in the data set with HEK293 was inactive. Further, at Tubulin--tyrosine ligase, the equilibrium dissociation constant (Kd) worked out at 200 nM. Also, at Albumin, the Activity entry was “Not Active”.
`C=C(CC[C@@H]1[C@@]2(C)CCC[C@@](C)(C=O)[C@@H]2[C@@H](O)C[C@@]1(C)O)[C@@H](O)[C@@H](O)C1OC(=O)C=C1C` (some centres undefined): the result in the data set on J774.A1, in the data set on MCF7 and in the data set on HEK293 was inactive. In addition, the Activity result at Albumin was “Not Active”.
